pIC50: −log10 of the molar value. Converted amounts (≈) assume the structure as drawn. “And” between values parts separate entries of the source, which are not always exact repeats. Equal entries are not always repeated. The source made the active and inactive calls. No cut-off for these calls is given here.
Experiments:
Pseudomonas aeruginosa [1] = assay: Antibacterial activity against Pseudomonas aeruginosa after 24 hrs by microdilution method; assay type: functional
Pseudomonas aeruginosa [2] = assay: Antibacterial activity against Pseudomonas aeruginosa MTCC 2488 incubated for 14 to 16 hrs by micro broth dilution method; assay type: functional; conditions: time 14-16 hrs
Procedure, shortened: (§1)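 Broth microdilution. E. coli and P. aeruginosa grown in LB, S. aureus in BHI, to mid-log phase at 37 °C with shaking. Cells washed and resuspended in PBS, then exposed to graded compound concentrations at 10^6 CFU/mL at 37 °C for 14–16 h. OD600 read. MIC is the lowest concentration with no visible growth or OD close to the bacteria-free control. Repeated thrice at the MIC.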

Escherichia coli [3] = assay: Antibacterial activity against Escherichia coli MTCC 1687 incubated for 14 to 16 hrs by micro broth dilution method; assay type: functional; conditions: time 14-16 hrs; procedure, shortened: as §1
Staphylococcus aureus [4] = assay: Antibacterial activity against methicillin resistant Staphylococcus aureus incubated for 14 to 16 hrs by micro broth dilution method; assay type: functional; conditions: time 14-16 hrs
Procedure, shortened: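 MRSA grown in BHI broth at 37 °C with shaking to mid-log phase, harvested, PBS-washed and resuspended in PBS; 10^6 CFU mL−1 incubated with serially varied compound concentrations at 37 °C for 14–16 h; OD600 read. MIC is the lowest concentration with no visible growth or OD near the bacteria-free control; repeated thrice.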

Staphylococcus aureus [5] = assay: Antibacterial activity against Staphylococcus aureus MTCC 96 incubated for 14 to 16 hrs by micro broth dilution method; assay type: functional; conditions: time 14-16 hrs; procedure, shortened: as §1
Staphylococcus aureus [6] = assay: Bactericidal activity against Staphylococcus aureus MTCC 96 assessed as fragmented cell morphology incubated for 5 hrs by FESEM analysis; assay type: functional, organism-based
Procedure, shortened: (§2)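 S. aureus MTCC 96 and E. coli MTCC 1687 harvested by centrifugation (5000 rpm, 5 min) and washed. Exposed to compound for 5 h alongside untreated control. Cells washed with water, drop-cast on foil, air-dried, mounted on carbon tape, gold double-coated, and imaged by FESEM.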

HaCaT [7] = assay: Cytotoxicity against human HaCaT cells after 24 hrs by MTT assay; assay type: cell-based
Pseudomonas aeruginosa [8] = assay: Bactericidal activity against Pseudomonas aeruginosa MTCC 2488 incubated for 24 hrs by micro broth dilution method; assay type: functional
[9] = Therapeutic index, ratio of IC50 for human HaCaT to MIC for Staphylococcus aureus; assay type: toxicity; conditions: HaCaT cells
Staphylococcus aureus [10] = assay: Bactericidal activity against methicillin resistant Staphylococcus aureus […] by micro broth dilution method; assay type: functional
[11] = Drug release in PBS at pH 7.4 assessed as tetracyclin release incubated for 60 hours by fluorometric method; conditions: buffer, pH 7.4, 60 h
Staphylococcus aureus [12] = assay: Antibiofilm activity against Staphylococcus aureus MTCC 96 assessed as inhibition of biofilm formation incubated for overnight by crystal violet staining assay; assay type: functional, organism-based; conditions: dose 6.25-100 µM
Procedure, shortened: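 S. aureus MTCC 96 grown and exposed to compound as in the MIC assay, then incubated overnight. Planktonic cells removed, wells rinsed with PBS and air-dried. Stained with 1% (v/v) crystal violet for 20 min, dried, dye taken up in 95% ethanol, and absorbance read at 590 nm.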

[13] = Aggregation property of the compound in aqueous medium assessed as formation of spherical aggregates by FE-TEM analysis; assay type: physicochemical; conditions: buffer
Procedure, shortened: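 Lipid aggregates prepared in PBS pH 7.4 by film hydration, not extruded, then diluted to half concentration. Applied to carbon-coated copper grid for 1 min, uranyl acetate stain, excess wicked off. Grid dried overnight at 30 °C and imaged by TEM at 200 kV.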

Cell membrane [14] = assay: Induction of membrane depolarization in Staphylococcus aureus MTCC 96 assessed as increase in fluorescence intensity at 0 to 4 uM by DiSC3-5 dye based fluorescence assay; assay type: subcellular; conditions: dose 0-4 µM
Procedure, shortened: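 Mid-log S. aureus MTCC 96 resuspended in 10 mM HEPES with 50 mM glucose and loaded with 0.4 μM (final) DiSC3(5) for 1 h. KCl added to 100 mM, 10 min wait, then compound at 0, 2 or 4 μM or 30 μM valinomycin as positive control. Fluorescence recorded at excitation 620 nm, emission 650 nm.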

[15] = Hemolytic activity against human erythrocytes incubated for 1 hr by UV-vis spectroscopic method; assay type: ADME, cell-based, Erythrocyte
Procedure, shortened: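 Erythrocytes from fresh human blood spun at 1500 rpm for 10 min, PBS-washed, made to 5% haematocrit. Serial compound dilutions incubated with the cells for 1 h at 37 °C. Buffer served as negative control and 0.5% Triton X-100 as positive control. After centrifugation, supernatant absorbance read at 410 nm and % haemolysis computed against both controls.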

Escherichia coli [16] = assay: Bactericidal activity against Escherichia coli MTCC 1687 incubated for 24 hrs by micro broth dilution method; assay type: functional
Escherichia coli [17] = assay: Bactericidal activity against Escherichia coli MTCC 1687 assessed as fragmented cell morphology incubated for 5 hrs by FESEM analysis; assay type: functional, organism-based; procedure, shortened: as §2
[18] = Drug release in PBS at pH 7.4 assessed as amoxicillin release incubated for 60 hours by fluorometric method; conditions: buffer, pH 7.4, 60 h
[19] = Aggregation property of compound assessed as spherical aggregates size by dynamic light scattering analysis; assay type: physicochemical
Procedure, shortened: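 Chloroform stock dried to a film by rotary evaporation, hydrated overnight at 50 °C in PBS (137 mM NaCl, 2.7 mM KCl, 8 mM Na2HPO4, 2 mM KH2PO4, pH 7.4), then vortexed and intermittently sonicated to unilamellar vesicles. Hydrodynamic diameter and zeta potential measured by DLS at 25 °C in buffers of different pH.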

[20] = Therapeutic index, ratio of IC50 for human HaCaT to MIC for Escherichia coli; assay type: toxicity; conditions: HaCaT cells, read-out: TI
Cell membrane [21] = assay: Disruption of bacterial cell membrane in Staphylococcus aureus MTCC 96 assessed as increase in PI uptake by measuring increase in fluorescence intensity by PI dye based spectrofluorometric analysis; assay type: subcellular; conditions: time 1-3 hrs, TDE = time-dependent effect
Procedure, shortened: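 S. aureus MTCC 96 grown overnight and diluted in medium to 10^6 CFU/mL. Compound added, then incubated at 37 °C, 180 rpm. Samples taken at 1, 2 and 3 h, washed in PBS, stained with 30 μM PI for 30 min, washed again. Fluorescence read at excitation 535 nm, emission 617 nm.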

Staphylococcus aureus [22] = assay: Bactericidal activity against Staphylococcus aureus assessed as membrane damage incubated for 5 hrs by cFDA-SE dye based fluorescence microscopic analysis; assay type: functional, organism-based
Procedure, shortened: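 S. aureus cultured and harvested, then exposed to compound (buffer-only control) for 5 h. Cells washed and diluted to 10^6 CFU/mL, stained separately with 30 μM PI or 10 μM cFDA-SE for 30 min, and viewed by fluorescence microscopy.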

Staphylococcus aureus [23] = assay: Bactericidal activity against Staphylococcus aureus MTCC 96 […] by micro broth dilution method; assay type: functional
[24] = Solubility of compound in PBS at pH 7.4; assay type: physicochemical; conditions: buffer
Escherichia coli [25] = assay: Synergistic antibacterial activity against Escherichia coli assessed as tetracyclin MIC encapsulated by compound; assay type: functional
Procedure, shortened: (§3)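 Antibiotic-loaded liposomes (film hydrated with tetracycline or amoxicillin in PBS, freeze–thaw, vortexing, unloaded drug removed by centrifugation) tested by the same broth microdilution protocol: mid-log cells in PBS at 10^6 CFU/mL, 37 °C, 14–16 h, OD600.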

Staphylococcus aureus [26] = assay: Synergistic antibacterial activity against Staphylococcus aureus assessed as tetracyclin MIC encapsulated by compound; assay type: functional; procedure, shortened: as §3
HaCaT [27] = assay: Cytotoxicity against human HaCaT cells up to 100 uM after 24 hrs by MTT assay; assay type: cell-based
Staphylococcus aureus [28] = assay: Synergistic antibacterial activity against Staphylococcus aureus assessed as amoxicillin MIC encapsulated by compound; assay type: functional; procedure, shortened: as §3
Escherichia coli [29] = assay: Synergistic antibacterial activity against Escherichia coli assessed as amoxicillin MIC encapsulated by compound; assay type: functional; procedure, shortened: as §3

Row | Compound | MIC (Pseudomonas aeruginosa [1]) | MIC (Pseudomonas aeruginosa [2]) [µM] | MIC (Escherichia coli [3]) [µM] | MIC (Staphylococcus aureus [4]) [µM] | MIC (Staphylococcus aureus [5]) [µM] | other results
1 | CCCCCCCCCCCCC[N+](C)(C)Cc1ccccc1.[Cl-] [BENZALKONIUM CHLORIDE] | 32 µg/mL | – | – | – | – | –
2 | CCCCCCCCCCCCSCc1cc(CN=[N+]=[N-])cc(CSCCCCCCCCCCCC)c1 | – | > 100 | > 100 | > 100 | > 100 | –
3 | CCCCCCCCCCCC[S+](C)Cc1cc(C[n+]2ccccc2)cc(C[S+](C)CCCCCCCCCCCC)c1.F[B-](F)(F)F.F[B-](F)(F)F.F[B-](F)(F)F (stereo unspecified) | – | 12 | 7.5 | 6.3 | 6.3 | Activity (Staphylococcus aureus [6]): Active; pIC50 (HaCaT [7]): 4.57; MBC (Pseudomonas aeruginosa [8]): 24 µM; selectivity ratio [9]: 4.3; MBC (Staphylococcus aureus [10]): 12.5 µM; Activity [11]: 40%; Activity (Staphylococcus aureus [12]): Dose-dependent effect; Activity [13]: Active; Activity (Cell membrane [14]): Active; HC50 at 1 h [15]: 29 µM; MBC (Escherichia coli [16]): 10 µM; Activity (Escherichia coli [17]): Active; Activity [18]: 60%; Activity [19]: 270 nm; selectivity ratio [20]: 3.6; Activity (Cell membrane [21]): Tde; Activity (Staphylococcus aureus [22]): Active; MBC (Staphylococcus aureus [23]): 12.5 µM
4 | CCSCc1cc(CSCC)cc(C[n+]2ccccc2)c1 | – | > 100 | > 100 | > 100 | > 100 | –
5 | CCCCCCCCN=c1ccn(CCCCCCCCCCn2ccc(=NCCCCCCCC)cc2)cc1.Cl.Cl [OCTENIDINE HYDROCHLORIDE] | 6.25 µM and 3.9 µg/mL | – | – | – | – | –
6 | CCCCCCCCCCCCSCc1cc(CSCCCCCCCCCCCC)cc(Cn2cc(CS(=O)(=O)O)nn2)c1 | – | > 100 | > 100 | > 100 | > 100 | –
7 | Oc1cc(Cl)ccc1Oc1ccc(Cl)cc1Cl [TRICLOSAN] | > 512 µg/mL | – | – | – | – | –
8 | CC[S+](C)Cc1cc(C[n+]2ccccc2)cc(C[S+](C)CC)c1.F[B-](F)(F)F.F[B-](F)(F)F.F[B-](F)(F)F (stereo unspecified) | – | > 100 | > 100 | > 100 | > 100 | solubility [24]: Soluble
9 | CN(C)[C@@H]1C(O)=C(C(N)=O)C(=O)[C@@]2(O)C(O)=C3C(=O)c4c(O)cccc4[C@@](C)(O)[C@H]3C[C@@H]12 [TETRACYCLINE] | – | 14 (≈ 6.22 µg/mL) | 8.5 (≈ 3.78 µg/mL) | > 100 | 4.2 (≈ 1.87 µg/mL) | pIC50 (HaCaT [7]): 5.10; MIC (Escherichia coli [25]): 2 µM; MIC (Staphylococcus aureus [26]): 0.7 µM
10 | CCCCCCCCCCCC[S+](C)Cc1cc(Cn2cc(CS(=O)(=O)O)nn2)cc(C[S+](C)CCCCCCCCCCCC)c1.F[B-](F)(F)F.F[B-](F)(F)F (stereo unspecified) | – | 25 | 12 | 25 | 10 | MBC (Pseudomonas aeruginosa [8]): 50 µM; MBC (Staphylococcus aureus [10]): > 100 µM; HC50 at 1 h [15]: 35 µM; MBC (Escherichia coli [16]): 20 µM; Activity (HaCaT [27]): Non-Toxic; MBC (Staphylococcus aureus [23]): 12.5 µM
11 | N=C(NCCCCCCNC(=N)NC(=N)Nc1ccc(Cl)cc1)NC(=N)Nc1ccc(Cl)cc1.O=C(O)[C@H](O)[C@@H](O)[C@H](O)[C@H](O)CO | 15.6 µg/mL and 30.9 µM | – | – | – | – | –
12 | CCCCCCCCCCCCSCc1cc(CSCCCCCCCCCCCC)cc(C[n+]2ccccc2)c1 | – | > 100 | > 100 | > 100 | > 100 | –
13 | CC1(C)S[C@@H]2[C@H](NC(=O)[C@H](N)c3ccc(O)cc3)C(=O)N2[C@H]1C(=O)O [AMOXICILLIN] | – | 4.3 (≈ 1.57 µg/mL) | 11 (≈ 4.02 µg/mL) | > 50 | 6.8 (≈ 2.48 µg/mL) | pIC50 (HaCaT [7]): 4.53; MIC (Staphylococcus aureus [28]): 1.2 µM; MIC (Escherichia coli [29]): 1.7 µM

— ChEMBL document CHEMBL4732041, “Sulfonium-based liposome-encapsulated antibiotics deliver a synergistic antibacterial activity” (RSC Med Chem, 2021)
